Data from ChEMBL document CHEMBL1138317, “Antibacterial oxazolidinones possessing a novel C-5 side chain. (5R)-trans-3-[3-Fluoro-4- (1-oxotetrahydrothiopyran-4-yl)phenyl]-2- oxooxazolidine-5-carboxylic acid amide (PF-00422602), a new lead compound” (J Med Chem, 2007).
pIC50: −log10 of the molar value. Converted amounts (≈) assume the structure as drawn. The source made the active and inactive calls. The calls are words filed in the database; no cut-off is given here.

Columns and labels:
Moraxella catarrhalis = assay: Antibacterial activity against Moraxella catarrhalis by microbroth technology; type: functional
Summary of the method: (§1)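 MIC determined by broth microdilution, reported in µg/mL.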

[1] = Bioavailability in Sprague-Dawley rat at 20 mg/kg, po; type: ADME, organism-based; conditions: Sprague-Dawley, in vivo
[2] = Volume of distribution at steady state in Sprague-Dawley rat at 10 mg/kg, iv; type: ADME, organism-based; set-up: dose 10 mg/kg, route intravenous; conditions: in vivo, read-out: Vdss
[3] = Half life in Sprague-Dawley rat at 20 mg/kg, po; type: ADME, organism-based; set-up: dose 20 mg/kg, route oral; conditions: in vivo
[4] = biological target: T1, Amine oxidase [flavin-containing] A (Homo sapiens, UniProt P21397); assay: Inhibition of human recombinant MAOA
T1 sequence (P21397 whole entry): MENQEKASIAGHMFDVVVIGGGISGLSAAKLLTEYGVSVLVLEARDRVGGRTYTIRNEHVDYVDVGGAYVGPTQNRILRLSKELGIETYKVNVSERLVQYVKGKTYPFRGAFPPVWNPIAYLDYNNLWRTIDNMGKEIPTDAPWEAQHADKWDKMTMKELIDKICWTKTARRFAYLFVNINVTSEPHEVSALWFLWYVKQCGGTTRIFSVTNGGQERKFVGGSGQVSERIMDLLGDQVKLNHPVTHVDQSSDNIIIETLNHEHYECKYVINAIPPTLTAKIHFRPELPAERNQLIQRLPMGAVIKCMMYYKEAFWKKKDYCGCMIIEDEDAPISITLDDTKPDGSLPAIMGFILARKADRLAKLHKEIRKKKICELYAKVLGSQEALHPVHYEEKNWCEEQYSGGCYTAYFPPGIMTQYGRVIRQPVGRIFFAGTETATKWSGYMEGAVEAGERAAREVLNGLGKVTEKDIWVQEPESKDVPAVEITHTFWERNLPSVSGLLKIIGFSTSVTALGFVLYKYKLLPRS

Enterococcus faecalis = assay: Antibacterial activity against vancomycin-resistant Enterococcus faecalis MGH2 EF1 by microbroth technology; type: functional
Summary of the method: (§2)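 Drug-resistant panel strains (levofloxacin/oxacillin-resistant S. aureus, levofloxacin/penicillin-resistant S. pneumoniae, vancomycin-resistant E. faecalis and E. faecium). Broth microdilution MIC in µg/mL; value reported as MIC90 across the strains of each resistant group.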

Enterococcus faecium = assay: Antibacterial activity against vancomycin-resistant Enterococcus faecium by micro-broth technology; type: functional; summary of the method: as §2
[5] = Clearance in Sprague-Dawley rat at 10 mg/kg, iv; type: ADME, organism-based; set-up: dose 10 mg/kg, route intravenous; conditions: in vivo
[6] = Cmax in Sprague-Dawley rat at 20 mg/kg, po; type: ADME, organism-based; set-up: dose 20 mg/kg, route oral; conditions: in vivo
Staphylococcus aureus [7] = assay: Antibacterial activity against Staphylococcus aureus UC76 in po dosed CD1 mouse systemic infection model assessed as mortality after 7 days; type: functional
Streptococcus pneumoniae [8] = assay: Antibacterial activity against levofloxacin-penicillin-resistant Streptococcus pneumoniae SV1 SP3 by microbroth technology; type: functional; summary of the method: as §2
Staphylococcus aureus [9] = assay: Antibacterial activity against levofloxacin-oxacillin-resistant Staphylococcus aureus UC76 SA1 by micro-broth technology; type: functional; summary of the method: as §2
Haemophilus influenzae = assay: Antibacterial activity against Haemophilus influenzae by micro-broth technology; type: functional; summary of the method: as §1
[10] = AUC in Sprague-Dawley rat at 20 mg/kg, po; type: ADME, organism-based, Plasma; set-up: dose 20 mg/kg, route oral; conditions: Sprague-Dawley, plasma
Escherichia coli = assay: Inhibition of protein synthesis in Escherichia coli by cell-free transcription-translation assay; type: functional
Summary of the method: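 E. coli cell-free coupled transcription/translation run in microtiter format with a luciferase reporter; luminescence was the read-out for protein synthesis.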

Rattus norvegicus [11] = assay: Effect on hematology in Sprague-Dawley rat assessed as decrease in reticulocytes at 200 mg/kg/day after 14 days; type: ADME, organism-based; set-up: scale not given: the % may be the effect or the level left; conditions: in vivo, 336 h
Summary of the method: (§3)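 Female Sprague-Dawley rats received vehicle or drug by oral gavage daily for 14 days, at doses of 40-1000 (mg/kg)/day across the studies. End points were moribundity or lethality, hematology (RBC, hemoglobin, hematocrit, reticulocytes), bone marrow M:E ratio and plasma AUC(0-24).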

Enterococcus = assay: Bacteriostatic activity against Enterococcus after 48 hrs by time kill study; type: functional, organism-based
[12] = AUC (0 to 24 hrs) in Sprague-Dawley rat plasma at 40 mg/kg/day after 14 days; type: ADME, organism-based; set-up: dose 40 mg/kg/day, time < 24 hr; summary of the method: as §3
Staphylococcus = assay: Bacteriostatic activity against Staphylococcus after 48 hrs by time kill study; type: functional, organism-based
[13] = AUC (0 to 24 hrs) in Sprague-Dawley rat plasma at 200 mg/kg/day, po after 14 days; type: ADME, organism-based; set-up: dose 200 mg/kg/day, time < 24 hr, route oral; summary of the method: as §3
Rattus norvegicus [14] = assay: Toxicity in Sprague-Dawley rat at 1000 mg/kg/day, po after 14 days; type: organism-based; set-up: route oral; conditions: in vivo, 336 h; summary of the method: as §3
Streptococcus pyogenes = assay: Antibacterial activity against Streptococcus pyogenes C203 by micro-broth technology; type: functional
Rattus norvegicus [15] = assay: Effect on hematology in Sprague-Dawley rat assessed as decrease in red blood cells at 200 mg/kg/day, po after 14 days; type: ADME, organism-based; set-up: route oral; scale not given: the % may be the effect or the level left; conditions: in vivo, 336 h; summary of the method: as §3
Streptococcus pneumoniae [16] = assay: Bactericidal activity against Streptococcus pneumoniae after 48 hrs by time kill study; type: functional, organism-based
Summary of the method: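 Time-kill study: bacteria exposed continuously to drug at 2-16× the MIC and sampled over 48 h to assess eradication.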

Staphylococcus aureus [17] = assay: Antibacterial activity against methicillin-resistant Staphylococcus aureus SA1417 in po dosed CD1 mouse systemic infection model assessed as mortality after 7 days; type: functional
Rattus norvegicus [18] = assay: Effect on hematology in Sprague-Dawley rat assessed as decrease in hemoglobin at 200 mg/kg/day, po after 14 days; type: ADME, organism-based; set-up: route oral; scale not given: the % may be the effect or the level left; conditions: in vivo, 336 h; summary of the method: as §3
Staphylococcus aureus [19] = assay: Antibacterial activity against […] in po dosed CD1 mouse systemic infection model assessed as mortality after 7 days; type: functional
Rattus norvegicus [20] = assay: Effect on hematology in Sprague-Dawley rat assessed as increase in hematocrit at 200 mg/kg/day, po after 14 days; type: ADME, organism-based; set-up: route oral; conditions: in vivo, 336 h

NC(=O)[C@H]1CN(c2ccc(C3CCS(=O)(=O)CC3)c(F)c2)C(=O)O1
MIC (Moraxella catarrhalis): > 8 µg/mL | bioavailability [1]: 40% | Vd [2]: 1.11 L/kg | half-life [3]: 1.58 h | pIC50 [4]: 3.98 | MIC90 (Enterococcus faecalis): 2 µg/mL (≈ 5.61 µM) | MIC90 (Enterococcus faecium): 4 µg/mL (≈ 11.2 µM) | clearance [5]: 12.9 mL/min/kg | Cmax [6]: 1880 ng/mL | PD50 (Staphylococcus aureus [7]): 2.1 mg/kg | MIC90 (Streptococcus pneumoniae [8]): 2 µg/mL (≈ 5.61 µM) | MIC90 (Staphylococcus aureus [9]): 2 µg/mL (≈ 5.61 µM) | MIC (Haemophilus influenzae): > 8 µg/mL | AUC [10]: 8620 ng·h/mL | pIC50 (Escherichia coli): 5.23

CC(=O)NC[C@H]1CN(c2ccc(N3CCOCC3)c(F)c2)C(=O)O1 [LINEZOLID]
Activity (Rattus norvegicus [11]): 97% | Activity (Enterococcus): Active | AUC at 24 h [12]: 105000 ng·h/mL | Activity (Staphylococcus): Active | AUC at 24 h [13]: 666000 ng·h/mL | Activity (Rattus norvegicus [14]): Toxic | MIC (Streptococcus pyogenes): 4 µg/mL (≈ 11.9 µM) | pIC50 [4]: 4.28 | Activity (Rattus norvegicus [15]): 9% | MIC90 (Enterococcus faecalis): 2 µg/mL (≈ 5.93 µM) | MIC90 (Enterococcus faecium): 4 µg/mL (≈ 11.9 µM) | Activity (Streptococcus pneumoniae [16]): Active | PD50 (Staphylococcus aureus [17]): 6.25 mg/kg | PD50 (Staphylococcus aureus [7]): 3.1 mg/kg | Activity (Rattus norvegicus [18]): 9% | PD50 (Staphylococcus aureus [19]): 5 mg/kg | Activity (Rattus norvegicus [20]): -9% | MIC90 (Streptococcus pneumoniae [8]): 1 µg/mL (≈ 2.96 µM) | MIC90 (Staphylococcus aureus [9]): 4 µg/mL (≈ 11.9 µM) | pIC50 (Escherichia coli): 5.44

NC(=O)[C@H]1CN(c2cc(F)c(C3CC[S+]([O-])CC3)c(F)c2)C(=O)O1 (some centres undefined)
MIC (Moraxella catarrhalis): > 8 µg/mL | bioavailability [1]: 65% | Vd [2]: 0.83 L/kg | half-life [3]: 2.24 h | pIC50 [4]: 3.45 | MIC90 (Enterococcus faecalis): 2 µg/mL (≈ 5.58 µM) | MIC90 (Enterococcus faecium): 2 µg/mL (≈ 5.58 µM) | clearance [5]: 12.8 mL/min/kg | Cmax [6]: 4690 ng/mL | PD50 (Staphylococcus aureus [7]): 1.1 mg/kg | MIC90 (Streptococcus pneumoniae [8]): 2 µg/mL (≈ 5.58 µM) | MIC90 (Staphylococcus aureus [9]): 2 µg/mL (≈ 5.58 µM) | MIC (Haemophilus influenzae): > 8 µg/mL | AUC [10]: 15400 ng·h/mL | pIC50 (Escherichia coli): 5.44

NC(=O)[C@H]1CN(c2cc(F)c(N3CCOCC3)c(F)c2)C(=O)O1
MIC (Moraxella catarrhalis): > 8 µg/mL | pIC50 [4]: 4.20 | MIC90 (Enterococcus faecalis): 8 µg/mL (≈ 24.4 µM) | MIC90 (Enterococcus faecium): 8 µg/mL (≈ 24.4 µM) | PD50 (Staphylococcus aureus [7]): 6.7 mg/kg | MIC90 (Streptococcus pneumoniae [8]): 4 µg/mL (≈ 12.2 µM) | MIC90 (Staphylococcus aureus [9]): 4 µg/mL (≈ 12.2 µM) | MIC (Haemophilus influenzae): > 8 µg/mL | pIC50 (Escherichia coli): 4.77
